From ChEMBL document CHEMBL1145523, “Genetic targeting of the kinase activity of the Met receptor in cancer cells” (Proc Natl Acad Sci U S A, 2007)
The source made the active and inactive calls.

How the values were obtained:
DLD1 KD [1] = assay: Inhibition of human MSK phosphorylation in DLD1 KD cells carrying inactive MET kinase at 2.5 uM; format: cell-based
Procedure, shortened: (§1)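 Parental or MET-KD DLD1 cells held 16 h with or without 2.5 μM inhibitor, then lysed. Phosphorylation read on a human phospho-MAPK antibody array following the kit instructions. Dot signals quantified by densitometry and normalized to untreated WT DLD1 cells (set to 1). Significance by two-tailed Student's t test against WT untreated cells.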

DLD-1 [2] = assay: Reduction of proliferation in human DLD1 cells at 2.5 uM by ATP-based assay; format: functional, cell-based
Procedure, shortened: (§2)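 Parental DLD1 and two independent MET-KD clones seeded at equal density in 96-well plates and given 2.5 μM inhibitor. Cell number measured as ATP-based luminescence (RLU). Mean of triplicates ± SD.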

DLD-1 [3] = assay: Reduction of proliferation in human DLD1 KD1 cell carrying inactive MET kinase at 2.5 uM by ATP-based assay; format: functional; procedure, shortened: as §2
DLD-1 [4] = assay: Reduction of proliferation in human DLD1 KD2 cell carrying inactive MET kinase at 2.5 uM by ATP-based assay; format: functional; procedure, shortened: as §2
[5] = target: T1, c-Jun N-terminal kinase, JNK (Homo sapiens) (UniProt P45983+P53779+P45984); assay: Inhibition of human JNK phosphorylation in DLD1 cells at 2.5 uM; format: cell-based; details: DLD-1; procedure, shortened: as §1
[6] = target: T1, c-Jun N-terminal kinase, JNK (Homo sapiens); assay: Inhibition of human JNK phosphorylation in DLD1 KD cells carrying kinase inactive MET at 2.5 uM; format: cell-based; procedure, shortened: as §1
DLD-1 [7] = assay: Inhibition of human MSK phosphorylation in DLD1 cells at 2.5 uM; format: cell-based; procedure, shortened: as §1
[8] = target: Mitogen-activated protein kinase 14 (Homo sapiens) (UniProt Q16539); assay: Inhibition of human p38-alpha phosphorylation in DLD1 cells at 2.5 uM; format: cell-based; details: DLD-1; procedure, shortened: as §1
[9] = target: Mitogen-activated protein kinase 14 (Homo sapiens) (UniProt Q16539); assay: Inhibition of human p38-alpha phosphorylation in DLD1 KD cells carrying inactive MET kinase at 2.5 uM; format: cell-based; procedure, shortened: as §1
DLD-1 [10] = assay: Inhibition of human p70s6K phosphorylation in DLD1 cells at 2.5 uM; format: cell-based; procedure, shortened: as §1
DLD1 KD [11] = assay: Inhibition of human p70s6K phosphorylation in DLD1 KD cells carrying inactive MET kinase at 2.5 uM; format: cell-based; procedure, shortened: as §1

Measured: Activity

Chain of Mitogen-activated protein kinase 14 (Homo sapiens) (Q16539 whole entry): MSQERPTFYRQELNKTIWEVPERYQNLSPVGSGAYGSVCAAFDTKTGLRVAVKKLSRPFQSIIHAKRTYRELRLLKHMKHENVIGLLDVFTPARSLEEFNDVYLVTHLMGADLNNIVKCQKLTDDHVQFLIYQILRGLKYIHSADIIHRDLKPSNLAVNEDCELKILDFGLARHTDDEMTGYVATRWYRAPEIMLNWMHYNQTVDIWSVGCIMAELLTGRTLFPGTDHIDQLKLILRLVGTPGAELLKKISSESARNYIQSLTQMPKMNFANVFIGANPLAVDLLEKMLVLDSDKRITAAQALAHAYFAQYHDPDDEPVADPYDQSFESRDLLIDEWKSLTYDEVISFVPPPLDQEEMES

Cc1[nH]c(/C=C2\C(=O)Nc3ccc(S(=O)(=O)N(C)c4cccc(Cl)c4)cc32)c(C)c1C(=O)N1CCN(C)CC1
active: DLD1 KD [1] | DLD-1 [2] | DLD-1 [3] | DLD-1 [4] | [5] | [6] | DLD-1 [7] | [8] | [9] | DLD-1 [10] | DLD1 KD [11]
